According to ChEMBL document CHEMBL1151234, “Chemistry of renieramycins. Part 5. Structure elucidation of renieramycin-type derivatives O, Q, R, and S from thai marine sponge Xestospongia species pretreated with potassium cyanide” (J Nat Prod, 2004):

How the values were obtained:
HCT-116 = assay: Cytotoxicity against human HCT116 cells after 4 days; assay type: functional, cell-based; details: HCT-116, 96 h
Procedure, shortened: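 Single-cell suspension of HCT116 cells seeded at 2 × 10^3 cells/well onto serially diluted test compounds, cultured 4 days. Growth read with a cell counting kit. IC50 taken as the concentration giving 50% growth inhibition versus untreated control.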

QG-56 = assay: Cytotoxicity against human QG56 cells after 4 days; assay type: functional, cell-based; details: QG-56, 96 h

Structure (SMILES)	IC50 (HCT-116)	IC50 (QG-56)
C/C=C(/C)C(=O)OC[C@H]1C2=C(C[C@H]3[C@H]4c5c(OC(C)=O)c(OC)c(C)c(OC(C)=O)c5[C@H](OC(C)=O)[C@@H]([C@H](C#N)N13)N4C)C(=O)C(C)=C(OC)C2=O	630 nM	1600 nM
C/C=C(/C)C(=O)OC[C@H]1c2c(c(OC(C)=O)c(C)c(OC)c2OC(C)=O)C[C@H]2[C@H]3c4c(c(OC(C)=O)c(C)c(OC)c4OC(C)=O)C[C@@H]([C@H](C#N)N12)N3C	3 nM	7.9 nM
C/C=C(/C)C(=O)OC[C@H]1C2=C(C[C@H]3[C@H]4C5=C(C(=O)C(C)=C(OC)C5=O)[C@H](OC)[C@@H]([C@H](C#N)N13)N4C)C(=O)C(C)=C(OC)C2=O [RENIERAMYCIN R]	23 nM	29 nM
C/C=C(/C)C(=O)OC[C@H]1C2=C(C[C@H]3[C@H]4c5c(O)c(OC)c(C)c(O)c5C(=O)[C@@H]([C@H](C#N)N13)N4C)C(=O)C(C)=C(OC)C2=O [RENIERAMYCIN Q]	59 nM	71 nM
C/C=C(/C)C(=O)OC[C@H]1c2c(c(OC(C)=O)c(C)c(OC)c2OC(C)=O)C[C@H]2[C@H]3C4=C(C[C@@H]([C@H](C#N)N12)N3C)C(=O)C(C)=C(OC)C4=O	1.9 nM	3.9 nM
C/C=C(/C)C(=O)OC[C@H]1C2=C(C[C@H]3[C@H]4C5=C(C(=O)C(C)=C(OC)C5=O)[C@H](OC(C)=O)[C@@H]([C@H](C#N)N13)N4C)C(=O)C(C)=C(OC)C2=O	120 nM	300 nM
C/C=C(/C)C(=O)OC[C@H]1C2=C(C[C@H]3[C@H]4C5=C(C[C@@H]([C@H](C#N)N13)N4C)C(=O)C(C)=C(OC)C5=O)C(=O)C(C)=C(O)C2=O [RENIERAMYCIN S]	15 nM	26 nM
